ChEMBL document CHEMBL4340532, “Design, synthesis, and biological evaluation of novel 2'-deoxy-2'-fluoro-2'-C-methyl 8-azanebularine derivatives as potent anti-HBV agents” (Bioorg Med Chem Lett, 2019)

Experiments:
[1] = Cytotoxicity against human HepG2 cells supplemented with fresh medium containing compound every 3 days for 9 days measured post-last dose by MTT assay; assay type: cell-based
Procedure, shortened: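 HepG2 cells were exposed to compound for 3 or 9 days and viability was read by MTT assay. CC50 is the concentration causing 50% cytotoxicity. Results are mean ± SD of three experiments.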

Hepatitis B virus [2] = experiment: Antiviral activity against Hepatitis B virus infected in human HepG2.2.15 cells assessed as inhibition of HBeAg secretion at 20 uM supplemented with fresh medium containing compound every 3 days for 6 days and measured on day 9 by ELISA relative to control; assay type: functional
Procedure, shortened: (§1)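 HepG2.2.15 cells were exposed to compound for up to 9 days. The initial screen used 20 µM for 9 days, with lamivudine (20 µM) as positive control. Follow-up used 10, 20 or 40 µM sampled at days 3, 6 and 9. HBsAg and HBeAg were quantified in culture supernatant by ELISA and compared with a no-drug control. Results are mean ± SD of three experiments.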

Hepatitis B virus [3] = experiment: Antiviral activity against Hepatitis B virus infected in human HepG2.2.15 cells assessed as inhibition of HBsAg secretion at 20 uM supplemented with fresh medium containing compound every 3 days for 6 days and measured on day 9 by ELISA relative to control; assay type: functional; procedure, shortened: as §1

C[C@@]1(F)[C@H](O)[C@@H](CO)O[C@H]1n1nnc2c(NCc3ccccc3)ncnc21
CC50 at 216 h [1]: > 600 µM | inhibition (INH) (Hepatitis B virus [2]): 11.9% | inhibition (INH) (Hepatitis B virus [3]): 8.5%
